Data: article PMC2911665 (The Journal of Cell Biology, 2010)
Where a SMILES comes first, the peptide text is derived from it. The star is where a group is joined. Cbz = O=C(OCc1ccccc1)*

T1: Y120A-SPSB2 (12–224) (mouse, UniProt O88838 12-224, Y120A)
T1 sequence (looked up): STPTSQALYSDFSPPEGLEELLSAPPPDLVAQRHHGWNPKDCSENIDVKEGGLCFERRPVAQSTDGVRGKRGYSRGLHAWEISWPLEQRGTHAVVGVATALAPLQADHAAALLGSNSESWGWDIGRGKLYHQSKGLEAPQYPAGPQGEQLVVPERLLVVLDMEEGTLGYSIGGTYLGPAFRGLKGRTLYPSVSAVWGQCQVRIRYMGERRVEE

T2: SPSB2 SPRY domain (residues 12–224) (mouse, UniProt O88838 12-224)
T2 sequence (looked up): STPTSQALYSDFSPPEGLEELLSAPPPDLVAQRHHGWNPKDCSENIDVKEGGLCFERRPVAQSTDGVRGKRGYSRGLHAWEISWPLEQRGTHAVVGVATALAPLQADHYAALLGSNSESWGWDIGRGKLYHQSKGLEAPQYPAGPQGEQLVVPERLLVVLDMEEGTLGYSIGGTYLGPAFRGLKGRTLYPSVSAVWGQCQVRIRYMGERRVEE


Molecular target: T1, Y120A-SPSB2 (12–224)
Test: ITC
Conditions: not given

fold reduction of affinity against wild-type SPSB2 (12–224) | Molecule
~5000 fold | Ac-KEEKDINNNVKKT-NH2 [iNOS N-terminal peptide, wild type (Ac-KEEKDINNNVKKT-NH2)]

Molecular target: SPSB2
Test: not given
Conditions: SPSB2 binding to Par-4; ref Woo et al., 2006; cited from earlier work

Molecule | Kd
Par-4: prostate apoptosis response protein 4, SPSB binding partner containing ELNNNL (human) (protein, UniProt Q96IZ0 1-340, looked up) PRKC apoptosis WT1 regulator …: MATGGYRTSSGLGGSTTDFLEEWKAKREKMRAKQNPPGPAPPGGGSSDAAGKPPAGALGTPAAAAANELNNNLPGGAPAAPAVPGPGGVNCAVGSAMLTRAAPGPRRSEDEPPAASASAAPPPQRDEEEPDGVPEKGKSSGPSARKGKGQIEKRKLREKRRSTGVVNIPAAECLDEYEDDEAGQKERKREDAITQQNTIQNEAVNLLDPGSSYLLQEPPRTVSGRYKSTTSVSEEDVSSRYSRTDRSGFPRYNRDANVSGTLVSSSTLEKKIEDLEKEVVRERQENLRLVRLMQDKEEMIGKLKEEIDLLNRDLDDIEDENEQLKQENKTLLKVVGQLTR | 4700 nM

Molecular target: SPSB1
Test: not given
Conditions: SPSB1 binding to Par-4; ref Woo et al., 2006; cited from earlier work

Molecule | Kd
Par-4: prostate apoptosis response protein 4, SPSB binding partner containing ELNNNL (human) (protein, UniProt Q96IZ0 1-340, looked up) PRKC apoptosis WT1 regulator …: MATGGYRTSSGLGGSTTDFLEEWKAKREKMRAKQNPPGPAPPGGGSSDAAGKPPAGALGTPAAAAANELNNNLPGGAPAAPAVPGPGGVNCAVGSAMLTRAAPGPRRSEDEPPAASASAAPPPQRDEEEPDGVPEKGKSSGPSARKGKGQIEKRKLREKRRSTGVVNIPAAECLDEYEDDEAGQKERKREDAITQQNTIQNEAVNLLDPGSSYLLQEPPRTVSGRYKSTTSVSEEDVSSRYSRTDRSGFPRYNRDANVSGTLVSSSTLEKKIEDLEKEVVRERQENLRLVRLMQDKEEMIGKLKEEIDLLNRDLDDIEDENEQLKQENKTLLKVVGQLTR | 146 nM

Molecular target: T2, SPSB2 SPRY domain (residues 12–224)
Test: ITC
Conditions: not given

Kd | Molecule
13.3 ± 3 nM | Ac-KEEKDINNNVKKT-NH2 [iNOS N-terminal peptide, wild type (Ac-KEEKDINNNVKKT-NH2)]
14 ± 3 nM | Ac-KEAKDINNNVKKT-NH2 [iNOS N-terminal peptide B (Ac-KEAKDINNNVKKT-NH2)]
17200 nM | Ac-KEEKDIANNVKKT-NH2 [iNOS N-terminal peptide G (Ac-KEEKDIANNVKKT-NH2)]
826 ± 20 nM | Ac-KEEKDINANVKKT-NH2 [iNOS N-terminal peptide I (Ac-KEEKDINANVKKT-NH2)]
65.4 ± 7.4 nM | Ac-KEAADINNNVKKT-NH2 [iNOS N-terminal peptide D (Ac-KEAADINNNVKKT-NH2)]
311 ± 37 nM | Ac-KEEADINNNAKAT-NH2 [iNOS N-terminal peptide O (Ac-KEEADINNNAKAT-NH2)]
29.8 ± 12.2 nM | Ac-KEEKDINNNVKAT-NH2 [iNOS N-terminal peptide M (Ac-KEEKDINNNVKAT-NH2)]
127 ± 23 nM | Ac-KEEADINNNVKKT-NH2 [iNOS N-terminal peptide C (Ac-KEEADINNNVKKT-NH2)]
23.5 ± 9.9 nM | Ac-KEEKDANNNVKKT-NH2 [iNOS N-terminal peptide F (Ac-KEEKDANNNVKKT-NH2)]
21600 ± 750 nM | Ac-KEEKAINNNVKKT-NH2 [iNOS N-terminal peptide E (Ac-KEEKAINNNVKKT-NH2)]
40500 nM | Ac-KEEKDIQNNVKKT-NH2 [iNOS N-terminal peptide H (Ac-KEEKDIQNNVKKT-NH2)]
56.8 ± 11.2 nM | Ac-KEEKDINNNAKKT-NH2 [iNOS N-terminal peptide L (Ac-KEEKDINNNAKKT-NH2)]
180 ± 39 nM | Ac-KEEKDINNNAKAT-NH2 [iNOS N-terminal peptide N (Ac-KEEKDINNNAKAT-NH2)]

Test system: iNOS degradation in Spsb2T/+ BMDMs
Test: iNOS degradation in Spsb2T/+ BMDMs after LPS/IFN-γ stimulation and wash
Format: cell-based, mouse
Conditions: 10 µM MG-132 in fresh medium after wash
Summary of the method: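 Bone marrow macrophages (>95% CD11b+ after 6 d culture) from littermate controls, SPSB2-transgenic or SOCS-box-deleted transgenic mice, stimulated overnight with LPS/IFN-γ or left unstimulated. Washed, refed with medium ±10 µM MG-132 (proteasome inhibitor), lysed at set times after wash. Lysates run on SDS-PAGE, blotted with anti-iNOS, peroxidase secondary and ECL. Membranes stripped (0.1 M Gly, pH 2.9) and reprobed for tubulin as loading control.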

Molecule | effect on enhanced iNOS degradation
CC(C)C[C@@H](C=O)NC(=O)[C@H](CC(C)C)NC(=O)[C@H](CC(C)C)NC(=O)OCc1ccccc1 [MG-132] (Cbz-Leu-Leu-Leu-aldehyde) | abrogated
